Format in all cases: cell-based
For assay [1], the system named is HeLa. Description: Inhibition of SERCA in human HeLa cells assessed as increase in cytosolic calcium level at 6.10 x 10^-10M measured over 300 secs by Fluo-4 NW dye based FLIPR analysis relative to control. The gist of the method:
(§1)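 HeLa cells seeded at 25,000/well in MEM + 10% FBS and kept overnight at 37°C, 5% CO2. They were loaded with FLUO-4 NW (30 min 37°C, then 30 min RT) in HBSS/20 mM HEPES. Compounds were added from DMSO in a 10-point titration (in-assay 10 uM–38 pM). Fluorescence (ex 470-495, em 515-575 nm) was read 300 s. Signal maxima were normalized to thapsigargin (100%) and buffer/0.2% DMSO controls. Three independent runs in duplicate.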

Assay [2] concerns HeLa. Description: Inhibition of SERCA in human HeLa cells assessed as increase in cytosolic calcium level at 2.50 x 10^-6M measured over 300 secs by Fluo-4 NW dye based FLIPR analysis relative to control. The gist of the method:
(§2)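 HeLa cells were seeded at 25,000/well in MEM + 10% FBS and grown overnight at 37°C, 5% CO2. They were loaded with Fluo-4 NW (30 min at 37°C, then 30 min at RT). Compound was added in HBSS/20 mM HEPES, one point of a 10-point in-assay range (10 uM – 38 pM). Fluorescence (ex 470-495, em 515-575 nm) was read for 300 s. Peak signal was normalized to thapsigargin (=100%) and buffer (0.2% DMSO) controls.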

Assay [3] deals with HeLa. Description: Inhibition of SERCA in human HeLa cells assessed as increase in cytosolic calcium level at 3.81 x 10^-11M measured over 300 secs by Fluo-4 NW dye based FLIPR analysis relative to control. The essentials:
as §2

In assay [4] the test system is HeLa. Description: Inhibition of SERCA in human HeLa cells assessed as increase in cytosolic calcium level at 1.56 x 10^-7M measured over 300 secs by Fluo-4 NW dye based FLIPR analysis relative to control. The essentials:
as §2

The subject of assay [5] is HeLa. Description: Inhibition of SERCA in human HeLa cells assessed as increase in cytosolic calcium level at 1.00 x 10^-5M measured over 300 secs by Fluo-4 NW dye based FLIPR analysis relative to control. The gist of the method:
as §2

Assay [6] concerns HeLa. Description: Inhibition of SERCA in human HeLa cells assessed as increase in cytosolic calcium level at 6.25 x 10^-7M measured over 300 secs by Fluo-4 NW dye based FLIPR analysis relative to control. The gist of the method: as §2
A short description of assay [7]: Inhibition of SERCA in human HeLa cells assessed as increase in cytosolic calcium level measured over 300 secs by Fluo-4 NW dye based FLIPR analysis. The essentials: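 Fluo-4 NW-loaded HeLa cells (25,000/well, overnight culture in MEM/10% FBS) received 10-point titrations (10 uM – 38 pM in-assay) in HBSS/20 mM HEPES. Fluorescence was recorded for 300 s. Peak signals, normalized to thapsigargin and 0.2% DMSO buffer controls, were fitted to a log agonist-response model. The midpoint concentration is reported as IC50. Values are mean ± SD of three independent determinations, each run in duplicate.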

In assay [8] the test system is HeLa. Description: Inhibition of SERCA in human HeLa cells assessed as increase in cytosolic calcium level at 1.53 x 10^-10M measured over 300 secs by Fluo-4 NW dye based FLIPR analysis relative to control. The essentials:
as §1

Assay [9] concerns HeLa. Description: Inhibition of SERCA in human HeLa cells assessed as increase in cytosolic calcium level at 2.44 x 10^-9M measured over 300 secs by Fluo-4 NW dye based FLIPR analysis relative to control. The gist of the method: as §1
Assay [10] has as its system HeLa. Description: Inhibition of SERCA in human HeLa cells assessed as increase in cytosolic calcium level at 3.91 x 10^-8M measured over 300 secs by Fluo-4 NW dye based FLIPR analysis relative to control. The gist of the method:
as §2

Assay [11] concerns HeLa. Description: Inhibition of SERCA in human HeLa cells assessed as increase in cytosolic calcium level at 9.77 x 10^-9M measured over 300 secs by Fluo-4 NW dye based FLIPR analysis relative to control. The essentials:
as §1

What is called inhibition is the change of the read-out against control, counted positive when it falls. Usually IC50 stands for the concentration that inhibits the measured activity by half. For `C/C=C(/C)C(=O)O[C@H]1C(C)=C2[C@H]([C@@H]1OC(=O)CCCCCCC)[C@@](C)(OC(C)=O)C[C@H](OC(=O)[C@@H](C)CC)[C@@]1(O)[C@H]2OC(=O)[C@@]1(C)O`, the inhibition in [1] is -3.2 to 2.2%; in [2], 91.1 to 109%; in assay [3] it was -2.2 to 2.4%; in [4], 6.2 to 40.9%; in assay [5], 89.4 to 110%; in assay [6], 88.4 to 101%. In addition, the inhibition was -4.2 to 2.5% in [8], -1.6 to 2.8% in assay [9], 2.9 to 27.6% in assay [10] and -1.3 to 3.8% in assay [11]. Further, the IC50 in assay [7] lay within 220 to 298 nM.
Turning to `CCCCCCCC(=O)O[C@H]1[C@H]2C(=C(C)[C@@H]1OC(=O)c1cccs1)[C@@H]1OC(=O)[C@@](C)(O)[C@@]1(O)[C@@H](OC(=O)CCC)C[C@]2(C)OC(C)=O`, the inhibition is 79.6 to 105% in assay [2]; -5.9 to 0.6% in assay [3]; 52.4 to 84.4% in assay [4]; 92.9 to 102% in assay [5]; 68.8 to 103% in [6]; -7.5 to 25.7% in [10]. Moreover, the IC50 in assay [7] lay within 71.5 to 117 nM.
In the case of `C/C=C(/C)C(=O)O[C@H]1C(C)=C2[C@H]([C@@H]1OC(=O)CCCCCCC)[C@@](C)(OC(C)=O)C[C@H](OC(=O)CCC)[C@@]1(O)[C@H]2OC(=O)[C@@]1(C)O` [THAPSIGARGIN], the inhibition in [1] was -5 to 0.6%; in assay [2], 92.9 to 105%; in assay [3], -2.3 to 2.9%; in assay [4], 67.6 to 103%; in assay [5], 89 to 107%; in assay [6], 90.4 to 109%. For the same compound, the inhibition was -1.7 to 0.1% in assay [8], -4.1 to 1.4% in assay [9], 37.6 to 75.1% in assay [10] and -2.7 to 10.5% in assay [11]. In addition, the IC50 in [7] lay within 28.5 to 51 nM.
With `C/C=C(/C)C(=O)O[C@@H]1C[C@H]2C(=C1C)[C@@H]1OC(=O)[C@@](C)(O)[C@@]1(O)[C@@H](OC(=O)C=C(C)C)C[C@]2(C)OC(C)=O`, the inhibition in assay [1] was -3 to 3.3%; in assay [2] it was 87.1 to 102%; in assay [3], -2 to 1.7%; in assay [4], 12.1 to 55.6%; in assay [5], 92 to 102%; in [6], 65.5 to 94.1%. The inhibition in assay [8] is -3.3 to 2.6%; in assay [9], -3.4 to 4.1%; in assay [10], -1.7 to 10.7%; in assay [11] it was -4.7 to 4.6%. Besides, in assay [7], the IC50 fell in the range of 204 to 268 nM.
With `C/C=C(/C)C(=O)O[C@H]1C(C)=C2[C@H]([C@@H]1OC(=O)CCCCC)[C@@](C)(OC(C)=O)C[C@H](OC(=O)CCC)[C@@]1(O)[C@H]2OC(=O)[C@@]1(C)O`, the inhibition in assay [1] is -4.6 to 4.1%; in assay [2], 91.1 to 105%; in [3], -2.5 to 2%; in assay [4], 64.9 to 94.4%; in assay [5], 86.6 to 100%; in [6], 90.8 to 104%. The inhibition in assay [8] is -2.1 to 3.5%; in assay [9] it was -5.9 to 4.6%; in assay [10], 5.8 to 30.7%; in [11], -2.2 to 7.9%. Also, the IC50 in assay [7] is 73 to 90 nM.
Consider `CCCCCCCC(=O)O[C@H]1[C@H]2C(=C(C)[C@@H]1OC(=O)c1sccc1C)[C@@H]1OC(=O)[C@@](C)(O)[C@@]1(O)[C@@H](OC(=O)CCC)C[C@]2(C)OC(C)=O`, for which the inhibition in assay [1] was -4.2 to 0.8%; in assay [2], 86.7 to 101%; in assay [3], -2.2 to 3.1%; in [4], 57 to 99.4%; in [5], 92 to 101%; in [6], 83.7 to 102%. The inhibition was -2.6 to 0.5% in assay [8], -7.7 to 1.6% in assay [9], -6.6 to 60.1% in assay [10] and -6.6 to 10% in assay [11]. Moreover, the IC50 in assay [7] is 30 to 119 nM.
`CCCCCCCC(=O)O[C@H]1[C@H]2C(=C(C)[C@@H]1OC(=O)CC(C)C)[C@@H]1OC(=O)[C@@](C)(O)[C@@]1(O)[C@@H](OC(=O)CCC)C[C@]2(C)OC(C)=O`: the inhibition in [2] was 72.4 to 91.7%; in assay [3], -8 to 21.4%; in assay [5] it was 89.7 to 96.6%; in assay [6] it was 40.2 to 84.1%. The IC50 in [7] is 310 to 576 nM.
As for `CCCCCCCC(=O)O[C@H]1[C@H]2C(=C(C)[C@@H]1OC(=O)[C@H](C)CC)[C@@H]1OC(=O)[C@@](C)(O)[C@@]1(O)[C@@H](OC(=O)CCC)C[C@]2(C)OC(C)=O`, the inhibition was -0.7 to 1.9% in assay [1]; 88.1 to 106% in assay [2]; -0.7 to 2.6% in assay [3]; 71.9 to 87.8% in [4]; 87.4 to 108% in [5]; 91.7 to 104% in [6]. In addition, the inhibition is -4.3 to 1.5% in assay [8], -1.6 to 3.6% in assay [9], 8.1 to 45.8% in [10] and 1 to 7.1% in assay [11]. For the same compound, the IC50 in assay [7] lay in the range of 57.7 to 104 nM.

The record behind these values is ChEMBL document CHEMBL4229391, “Divergent synthesis of thapsigargin analogs” (Bioorg Med Chem Lett, 2018).
